Assay outcomes deposited in PubChem by Johns Hopkins Ion Channel Center.
MrgX1 PAM – allosterically activates human MrgX1 receptor signaling. 0.63% of 310,000 active. Q96LB2. AID 588675. B-score at 10 µM. MrgX1-HEK293, Fluo-4 calcium flux, FDSS; active compounds read high;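 active = plate-corrected calcium response at least 3 library SD above typical, normal starting fluorescence, not activating the receptor alone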;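 also: compound read alongside a low EC10 to EC30 dose of BAM8-22 agonist; peak minus trough fluorescence over baseline measured at the second addition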
Target sequence (Q96LB2 whole entry, looked up): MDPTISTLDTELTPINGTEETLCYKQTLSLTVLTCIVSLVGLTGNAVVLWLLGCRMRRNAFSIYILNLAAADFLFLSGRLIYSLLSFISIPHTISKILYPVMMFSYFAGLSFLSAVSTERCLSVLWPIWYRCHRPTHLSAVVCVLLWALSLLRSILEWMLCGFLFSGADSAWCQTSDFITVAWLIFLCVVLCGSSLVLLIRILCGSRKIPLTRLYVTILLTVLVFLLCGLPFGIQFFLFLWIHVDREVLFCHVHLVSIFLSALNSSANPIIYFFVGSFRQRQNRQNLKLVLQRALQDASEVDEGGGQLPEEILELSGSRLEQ
MrgX1 agonist – agonists of human MrgX1 receptor. B-score at 10 µM. Q96LB2. MrgX1-HEK293 cells, Fluo-4 calcium fluorescence, agonist mode; active compounds read high. 0.44% of 310,000 active;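 active = calcium response B-score plate-corrected fluorescence ratio at least 3 library SD, with starting fluorescence B-score inside 5 SD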
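Material: MrgX1-expressing HEK293 cells / Dosing: compound as first of three additions / Incubation: overnight seeding, then 1 h dark dye loading / Signal: Fluo-4 NW calcium fluorescence / Evaluation: B-scored fluorescence response ratio / Benchmarks: positive and negative control wells on each plate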
RGS4 act – potentiators or activators of RGS4; B-score at 10 µM; AID 463111; HEK293 M3R/inducible RGS4, carbachol calcium flux Fluo4; active compounds read low; 0.92% of 310,000 active;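 active = B-score of the integrated calcium signal more than 4 SD below the library mean, with starting fluorescence not abnormally high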;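 also: negative B-score means reduced calcium response which marks RGS4 activation or potentiation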
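Reagent: ECmax carbachol challenge; Test system: M3R-expressing HEK293 line, RGS4 induced by doxycycline; Schedule: overnight RGS4 induction, 30 min dye load 37 °C, 20 min compound RT; Detection: calcium dye Fluo4 fluorescence; Read-out: Agonist-evoked peak-minus-minimum fluorescence over baseline, integrated ratio, B score.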
MrgX1 antag – antagonists of human MrgX1 receptor | Q96LB2 | MRGX1-HEK293 calcium flux, Fluo-4, BAM8-22 antagonism; active compounds read low | B-score at 10 µM | 1.3% of 310,000 active | AID 588676;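 active = calcium-response B-score plate-corrected more than 3 library SD below zero, starting fluorescence within 5 deviations, no agonist response on first addition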;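 also: peak minus trough fluorescence over baseline after final BAM8-22 challenge near maximal dose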
RGS4 inh – human RGS4 inhibition | HEK293 M3R/RGS4 inducible, Fluo-4 calcium flux; active compounds read high; triggered by carbachol at its EC20 | B-score at 10 µM | 0.45% of 310,000 active | AID 463165;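 active = B-score, a plate-corrected calcium signal, over three deviations above library mean, with baseline fluorescence within five deviations of library mean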;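 also: RGS4 expression induced by doxycycline in cells with stable M3 receptor; B-score is computed from the integrated fluorescence ratio over baseline after carbachol; higher B-score means a larger calcium signal and so more RGS4 inhibition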
Target sequence (P49798 whole entry, looked up): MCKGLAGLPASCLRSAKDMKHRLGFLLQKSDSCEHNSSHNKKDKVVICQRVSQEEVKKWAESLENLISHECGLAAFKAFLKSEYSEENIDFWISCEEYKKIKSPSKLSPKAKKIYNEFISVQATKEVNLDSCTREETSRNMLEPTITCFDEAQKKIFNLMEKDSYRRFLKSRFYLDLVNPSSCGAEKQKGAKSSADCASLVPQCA
MrgX1 ant reconf – reconfirmed antagonist of human MrgX1 receptor signaling. shares compounds with MrgX1 antag. AID 602420. remaining BAM8-22 calcium response % of control (active compounds read low), % at 10 µM. MrgX1-HEK293, BAM8-22 calcium flux, Fluo-4; active compounds read low. 19% of 2,300 active;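 active = remaining agonist calcium response no higher than 100% minus 3 SD of agonist-only control wells, with starting fluorescence near control levels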;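 also: agonist BAM8-22 given at a near maximal EC90 to ECmax level; peak minus minimum fluorescence divided by baseline after agonist addition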
HEK293 Ca flux – counter-screen for MrgX1 antagonists: effect in parental HEK293 cells. shares compounds with MrgX1 antag. 2% of 4,000 active. fluorescence ratio F(max-min)/F0 at 10 µM. AID 624111. Fluo-4 calcium fluorescence, FDSS;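 active = duplicate-averaged calcium fluorescence ratio at least three times the standard deviation of buffer wells, a nonspecific response in parental cells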
HEK293 Ca counter – MrgX1 allosteric activator counter-screen hit in parental HEK293 cells; parental HEK293 calcium flux, Fluo-4 fluorescence ratio; active compounds read high; shares compounds with MrgX1 antag; fluorescence ratio F(max-min)/F0 at 10 µM; 0.4% of 4,000 active;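 active = calcium fluorescence ratio, averaged over duplicates, at least 3 SD of the buffer-well ratio, meaning a nonspecific response in receptor-free cells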;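 also: untransfected parental HEK293 lacking MrgX1 used as counterscreen for MrgX1 allosteric activators; fluorescence change taken during the second addition on a kinetic imager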
HEK293 Ca cntr2 – MrgX1 activator counter-screen hit in parental HEK293 cells; shares compounds with MrgX1 antag; Fluo-4 calcium fluorescence (FDSS); active compounds read high; fluorescence ratio F(max-min)/F0 at 10 µM; 8.7% of 4,000 active; AID 624115;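 active = calcium fluorescence ratio at least three times the spread of buffer wells, meaning a non-specific response in parental cells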
Numbers without * were called inactive; i = inactive; nt = not tested or not shown. Sampled rows, rich in hits. Any-hit rate of the full collection: about 3.5%.

SMILES | MrgX1 PAM | MrgX1 agonist | RGS4 act | MrgX1 antag | RGS4 inh | MrgX1 ant reconf | HEK293 Ca flux | HEK293 Ca counter | HEK293 Ca cntr2
O=C(NCc1ccccn1)C1CCN(S(=O)(=O)c2cc(Cl)ccc2Cl)CC1 | i | i | i | i | i | nt | nt | nt | nt
CCc1nnc(SCC(=O)Nc2ccc(N3CCOCC3)cc2)n1C | i | i | i | -5.6* | i | i | i | i | i
CCCCc1ccc(NC(=O)CSc2nc3ncccc3[nH]2)cc1 | i | i | i | -5.7* | i | i | i | i | i
O=C(CSc1nnc(NC(=O)c2c(F)cccc2F)s1)Nc1ccc(F)cc1 | i | i | i | -6.2* | i | i | i | i | i
CN1CCc2c(sc3c2C(=O)NC(c2cccc(OC(=O)c4cccs4)c2)N3)C1 (stereo not drawn) | i | i | i | i | i | nt | nt | nt | nt
NC(=S)c1cc2ccc(O)cc2oc1=O | nt | nt | i | nt | i | nt | nt | nt | nt
COc1ccc(OC)c(S(=O)(=O)Nc2ccc(CC(=O)O)cc2)c1 | i | i | i | -9.2* | i | i | i | i | i
CCOC(=O)c1cc2c(ccn2C)n1CC(=O)N(Cc1ccccc1)c1ccccc1 | i | i | i | i | i | nt | nt | nt | nt
NC(=O)CSc1nnc(COc2ccc3ccccc3c2)o1 | i | i | i | i | i | nt | nt | nt | nt
COc1ccc(CNC(=O)C2CCN(c3nnc(N4CCCC4=O)s3)CC2)cc1 | i | i | i | -5.3* | i | i | i | i | i
Cc1cc2nc(C(C)(C)C)cc(N)n2n1 | i | i | i | i | i | nt | nt | nt | nt
O=C(C1=C(O)C(=O)N(c2ncccn2)C1c1cccc(Cl)c1)c1ccco1 (stereo not drawn) | i | i | i | i | i | nt | nt | nt | nt
Cc1cccc(-n2c(SCC(N)=O)nnc2-c2ccccn2)c1C | i | i | i | -8.3* | i | i | i | i | i
O=C(Oc1cccc(-n2cnnn2)c1)c1ccco1 | i | i | i | -6.5* | i | 79%* | i | i | i
CN(C)CCCNC(=O)/C(=N\O)c1ccccc1 | i | i | i | i | i | nt | nt | nt | nt
CNC(=O)N1CCC(C(=O)c2c(C)c(C)c(C)c(C)c2C)CC1 | i | i | i | i | i | nt | nt | nt | nt
C=CCOc1c(Br)cc(CNn2nnnc2N)cc1OCC | i | i | i | -4.8* | i | i | i | i | i
CC(Nc1nc(-c2ccc(F)cc2)cs1)c1nc2cc(Cl)c(N3CCCCC3)cc2n1CCCO (stereo not drawn) | i | i | i | i | i | nt | nt | nt | nt
COC(=O)c1cc2sccc2n1Cc1nc(-c2cccc(Cl)c2)oc1C | i | i | i | i | i | nt | nt | nt | nt
O=C1O/C(=C/c2ccccc2)N=C1c1ccccc1 | i | i | i | -5* | i | i | i | i | i
C/C(=N\NC(=O)c1cccc(S(=O)(=O)Nc2ccccc2Cl)c1)c1ccco1 | i | i | i | i | i | nt | nt | nt | nt
COc1ccc(CNc2ncnc3c2[nH]c2ccccc23)cc1 | i | i | i | i | i | nt | nt | nt | nt
CCc1cccc(CC)c1-n1c(SCC(=O)N2CCc3ccccc3C2)nnc1-c1cccnc1 | i | i | i | -7.8* | i | i | i | i | i
N=c1c(S(=O)(=O)c2ccc(Br)cc2)cc2c(=O)n3ccccc3nc2n1Cc1ccco1 | i | i | i | -4.6* | i | 82%* | i | i | i
Cc1cccnc1CN1CCN(Cc2nc(Cc3cccc(F)c3)no2)CC1 | i | i | i | i | i | nt | nt | nt | nt
SMILES | MrgX1 PAM | MrgX1 agonist | RGS4 act | MrgX1 antag | RGS4 inh | MrgX1 ant reconf | HEK293 Ca flux | HEK293 Ca counter | HEK293 Ca cntr2
CCN(CC)c1ccc2c(Cl)c(Br)c(=O)oc2c1 | i | i | i | -14* | i | i | 0.037* | i | i
COc1ccc(-c2c(C#N)c(N)nc3sc(C(=O)c4ccccc4)c(N)c23)cc1 | i | i | i | i | i | nt | nt | nt | nt
COc1ccc(CNC(=O)CC2Sc3ccccc3NC2=O)cc1 (stereo not drawn) | i | i | i | i | i | nt | nt | nt | nt
COc1ccc(-c2cc(OC)c3c(C)oc(C)c3c(=O)c2)cc1OC | i | i | i | i | i | nt | nt | nt | nt
CCOc1ccc(-c2nnn(CC(=O)c3cc(OC)ccc3OC)n2)cc1 | i | i | i | -4.7* | i | 81%* | i | i | i
Cc1cc(Br)ccc1NCc1ccccn1 | i | i | i | -6* | i | i | i | i | i
COc1ccc(N2C(=S)NC(C)(C)CC2(C)c2ccc(OC(C)=O)cc2OC(C)=O)cc1 (stereo not drawn) | i | i | i | -4.6* | i | i | i | i | i
Cc1ccc(C)c(S(=O)(=O)C(C#N)c2nc3ccccc3nc2N2CC(C)OC(C)C2)c1 (stereo not drawn) | i | i | i | -7.4* | i | 81%* | i | i | 56*
Cc1[nH]ccc(=O)c1OCc1c(Cl)cccc1Cl | i | i | i | -6.7* | i | i | i | i | i
O=c1oc2ccccc2c2c1SC(C(F)(F)F)C2 (stereo not drawn) | i | i | i | -5.1* | i | 76%* | i | i | i
CCc1ccc(C2CC(c3ccccc3Cl)Nc3nc(N)nn32)cc1 (stereo not drawn) | i | i | i | -5.1* | i | i | i | i | i
Cc1ccc(S(=O)(=O)N(C)C)cc1NC(=O)COC(=O)c1sc2cc(Cl)ccc2c1Cl | i | i | i | i | i | nt | nt | nt | nt
CC1(C)Cc2c(C#N)c(N3CCN(C(=O)c4ccccc4)CC3)nc(-c3ccco3)c2CS1 | i | i | nt | i | nt | nt | nt | nt | nt
CC1(C)Cc2c(sc(NC(=O)C(=O)N3CCN(CCO)CC3)c2C(N)=O)CO1 | i | i | i | i | i | nt | nt | nt | nt
O=C(NC(NC(=S)Nc1cc(Cl)ccc1Cl)C(Cl)(Cl)Cl)c1ccco1 (stereo not drawn) | i | i | i | -5.8* | i | 60%* | i | i | i
